Assay results reported in ChEMBL document CHEMBL1135973, “Synthesis and structure-activity relationships of 6,7-benzomorphan derivatives as use-dependent sodium channel blockers for the treatment of stroke” (J Med Chem, 2002).

Tests used:
[1] = target: T1, Sodium channel alpha subunits; brain (Types I, II, III) (Rattus norvegicus, UniProt P04775+P04774+P08104); test: Inhibitory effect against veratridine-induced glutamate release from rat brain slices; format: functional
Procedure, shortened: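 Cross-chopped 0.2 mm slices of Chbb:Thom rat cortex or striatum preincubated 45 min at 37 °C in oxygenated Krebs–Henseleit buffer pH 7.4 with glucose, EDTA and ascorbate. Then 15 min with or without 3 μM veratridine, drug present throughout. After centrifugation, supernatant glutamate measured by HPLC with fluorimetric detection; protein by Coomassie.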

Mus musculus [2] = species on record: Mus musculus; test: Ability to block convulsions in the maximal electroshock test (MES) in mice; format: functional
Procedure, shortened: (§1)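 Male OF1 mice, groups of 10, given several doses sc; electroshock 20 mA/50 Hz/200 ms through eye electrodes 15 min after injection. Score is the percentage of animals free of tonic convulsions. ID50 for inhibition of tonic seizures obtained by log-probit analysis over three to four doses.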

[3] = target: T1, Sodium channel alpha subunits; brain (Types I, II, III); test: Displacement of [3H]BTX from sodium channel of rat cerebral cortex synaptosomes; format: subcellular
Procedure, shortened: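 Synaptosomal membranes from rat cerebral cortex incubated 1 h at 37 °C with 1 nmol/L [3H]BTX-B in choline Cl/HEPES-Tris buffer pH 7.4 containing glucose, KCl and MgSO4, plus scorpion venom. Nonspecific binding defined with 100 μmol/L aconitine. Stopped by vacuum filtration through glass fiber and two buffer washes.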

[4] = target: T2, Sodium channel alpha subunits; brain (Types I, II, III) (Rattus norvegicus) (UniProt P04775+P04774+P08104); test: Percent inhibition of veratridine-induced glutamate release in rat brain slices at 10000 nmol/L; format: functional, tissue-based
[5] = target: T3, Voltage-gated L-type calcium channel (Rattus norvegicus, UniProt P22002+Q02485+P27732); test: Displacement of diltiazem from L-type calcium channel binding site; format: protein assay
[6] = target: T3, Voltage-gated L-type calcium channel; test: Displacement of verapamil from L-type calcium channel binding site; format: protein assay
[7] = target: T3, Voltage-gated L-type calcium channel; test: Displacement of DHP from L-type calcium channel binding site; format: protein assay
[8] = target: T1, Sodium channel alpha subunits; brain (Types I, II, III); test: Displacement of [3H]-TTX from sodium channel of rat cerebral cortex synaptosomes; format: subcellular
Mus musculus [9] = species on record: Mus musculus; test: Percent of mice that did not develop tonic convulsion in the maximal electroshock test (MES); format: functional; procedure, shortened: as §1
Mus musculus [10] = species on record: Mus musculus; test: Ability to block convulsions in the maximal electroshock test(MES) in mice; format: functional; conditions: read-out: ID50 (the source's name); procedure, shortened: as §1
[11] = target: T2, Sodium channel alpha subunits; brain (Types I, II, III) (Rattus norvegicus); test: Percent inhibition of [3H]BTX displacement at 10000 nmol/L; format: protein assay
[12] = target: T3, Voltage-gated L-type calcium channel; test: Displacement of dihydropyridine (DHP) from the L-type calcium channel binding site; format: protein assay
[13] = read-out: ID50 (the source's name)

T2 sequence (P04775 whole entry, looked up, other chains not shown): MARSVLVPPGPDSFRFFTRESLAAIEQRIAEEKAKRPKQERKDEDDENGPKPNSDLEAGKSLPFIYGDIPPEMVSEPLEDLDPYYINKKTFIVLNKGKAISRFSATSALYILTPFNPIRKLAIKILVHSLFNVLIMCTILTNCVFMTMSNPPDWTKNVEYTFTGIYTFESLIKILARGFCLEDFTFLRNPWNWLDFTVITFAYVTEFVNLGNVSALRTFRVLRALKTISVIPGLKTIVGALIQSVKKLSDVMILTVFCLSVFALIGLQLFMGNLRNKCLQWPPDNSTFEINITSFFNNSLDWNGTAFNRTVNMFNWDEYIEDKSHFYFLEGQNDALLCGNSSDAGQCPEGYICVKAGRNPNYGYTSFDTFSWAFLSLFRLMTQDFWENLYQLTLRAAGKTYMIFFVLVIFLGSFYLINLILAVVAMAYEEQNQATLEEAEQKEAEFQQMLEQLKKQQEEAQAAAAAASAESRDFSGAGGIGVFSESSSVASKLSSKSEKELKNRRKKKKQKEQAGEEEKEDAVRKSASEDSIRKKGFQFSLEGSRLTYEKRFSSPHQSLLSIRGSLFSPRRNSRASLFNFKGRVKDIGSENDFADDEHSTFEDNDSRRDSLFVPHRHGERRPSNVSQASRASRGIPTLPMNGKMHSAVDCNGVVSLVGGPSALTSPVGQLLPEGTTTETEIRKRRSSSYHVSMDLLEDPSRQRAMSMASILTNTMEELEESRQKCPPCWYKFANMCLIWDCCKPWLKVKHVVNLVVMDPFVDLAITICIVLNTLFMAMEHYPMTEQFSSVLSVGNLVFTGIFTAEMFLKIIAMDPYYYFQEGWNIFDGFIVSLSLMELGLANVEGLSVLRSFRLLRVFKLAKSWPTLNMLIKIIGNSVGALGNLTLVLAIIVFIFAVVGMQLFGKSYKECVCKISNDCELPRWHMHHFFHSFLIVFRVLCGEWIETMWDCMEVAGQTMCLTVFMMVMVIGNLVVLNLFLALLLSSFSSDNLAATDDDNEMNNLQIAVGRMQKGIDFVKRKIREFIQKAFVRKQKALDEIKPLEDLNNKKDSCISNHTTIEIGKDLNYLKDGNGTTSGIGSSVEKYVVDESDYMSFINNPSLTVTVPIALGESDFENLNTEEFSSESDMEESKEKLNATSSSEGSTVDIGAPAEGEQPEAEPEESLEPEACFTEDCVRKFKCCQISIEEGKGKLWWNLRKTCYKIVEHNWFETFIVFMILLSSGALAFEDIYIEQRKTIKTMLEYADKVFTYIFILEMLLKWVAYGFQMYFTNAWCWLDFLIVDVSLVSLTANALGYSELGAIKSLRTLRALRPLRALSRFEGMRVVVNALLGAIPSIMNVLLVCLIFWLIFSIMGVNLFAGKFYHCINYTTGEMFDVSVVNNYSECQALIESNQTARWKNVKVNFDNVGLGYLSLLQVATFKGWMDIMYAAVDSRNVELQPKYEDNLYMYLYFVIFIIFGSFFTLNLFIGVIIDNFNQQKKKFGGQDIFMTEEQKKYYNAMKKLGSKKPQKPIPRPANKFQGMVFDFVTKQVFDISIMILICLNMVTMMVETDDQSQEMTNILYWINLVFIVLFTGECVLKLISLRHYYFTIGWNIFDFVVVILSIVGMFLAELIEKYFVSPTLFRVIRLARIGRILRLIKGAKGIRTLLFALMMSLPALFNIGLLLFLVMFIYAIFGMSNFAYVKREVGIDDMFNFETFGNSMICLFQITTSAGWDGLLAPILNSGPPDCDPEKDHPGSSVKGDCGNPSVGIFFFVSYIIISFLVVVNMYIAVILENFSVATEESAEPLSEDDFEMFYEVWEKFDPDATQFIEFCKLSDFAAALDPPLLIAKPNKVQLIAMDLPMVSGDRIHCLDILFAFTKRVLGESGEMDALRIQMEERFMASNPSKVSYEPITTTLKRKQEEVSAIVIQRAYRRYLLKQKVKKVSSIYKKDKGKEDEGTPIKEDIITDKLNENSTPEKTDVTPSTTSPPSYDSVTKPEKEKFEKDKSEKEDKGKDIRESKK
T2 sequence (P08104 whole entry, looked up, other chains not shown): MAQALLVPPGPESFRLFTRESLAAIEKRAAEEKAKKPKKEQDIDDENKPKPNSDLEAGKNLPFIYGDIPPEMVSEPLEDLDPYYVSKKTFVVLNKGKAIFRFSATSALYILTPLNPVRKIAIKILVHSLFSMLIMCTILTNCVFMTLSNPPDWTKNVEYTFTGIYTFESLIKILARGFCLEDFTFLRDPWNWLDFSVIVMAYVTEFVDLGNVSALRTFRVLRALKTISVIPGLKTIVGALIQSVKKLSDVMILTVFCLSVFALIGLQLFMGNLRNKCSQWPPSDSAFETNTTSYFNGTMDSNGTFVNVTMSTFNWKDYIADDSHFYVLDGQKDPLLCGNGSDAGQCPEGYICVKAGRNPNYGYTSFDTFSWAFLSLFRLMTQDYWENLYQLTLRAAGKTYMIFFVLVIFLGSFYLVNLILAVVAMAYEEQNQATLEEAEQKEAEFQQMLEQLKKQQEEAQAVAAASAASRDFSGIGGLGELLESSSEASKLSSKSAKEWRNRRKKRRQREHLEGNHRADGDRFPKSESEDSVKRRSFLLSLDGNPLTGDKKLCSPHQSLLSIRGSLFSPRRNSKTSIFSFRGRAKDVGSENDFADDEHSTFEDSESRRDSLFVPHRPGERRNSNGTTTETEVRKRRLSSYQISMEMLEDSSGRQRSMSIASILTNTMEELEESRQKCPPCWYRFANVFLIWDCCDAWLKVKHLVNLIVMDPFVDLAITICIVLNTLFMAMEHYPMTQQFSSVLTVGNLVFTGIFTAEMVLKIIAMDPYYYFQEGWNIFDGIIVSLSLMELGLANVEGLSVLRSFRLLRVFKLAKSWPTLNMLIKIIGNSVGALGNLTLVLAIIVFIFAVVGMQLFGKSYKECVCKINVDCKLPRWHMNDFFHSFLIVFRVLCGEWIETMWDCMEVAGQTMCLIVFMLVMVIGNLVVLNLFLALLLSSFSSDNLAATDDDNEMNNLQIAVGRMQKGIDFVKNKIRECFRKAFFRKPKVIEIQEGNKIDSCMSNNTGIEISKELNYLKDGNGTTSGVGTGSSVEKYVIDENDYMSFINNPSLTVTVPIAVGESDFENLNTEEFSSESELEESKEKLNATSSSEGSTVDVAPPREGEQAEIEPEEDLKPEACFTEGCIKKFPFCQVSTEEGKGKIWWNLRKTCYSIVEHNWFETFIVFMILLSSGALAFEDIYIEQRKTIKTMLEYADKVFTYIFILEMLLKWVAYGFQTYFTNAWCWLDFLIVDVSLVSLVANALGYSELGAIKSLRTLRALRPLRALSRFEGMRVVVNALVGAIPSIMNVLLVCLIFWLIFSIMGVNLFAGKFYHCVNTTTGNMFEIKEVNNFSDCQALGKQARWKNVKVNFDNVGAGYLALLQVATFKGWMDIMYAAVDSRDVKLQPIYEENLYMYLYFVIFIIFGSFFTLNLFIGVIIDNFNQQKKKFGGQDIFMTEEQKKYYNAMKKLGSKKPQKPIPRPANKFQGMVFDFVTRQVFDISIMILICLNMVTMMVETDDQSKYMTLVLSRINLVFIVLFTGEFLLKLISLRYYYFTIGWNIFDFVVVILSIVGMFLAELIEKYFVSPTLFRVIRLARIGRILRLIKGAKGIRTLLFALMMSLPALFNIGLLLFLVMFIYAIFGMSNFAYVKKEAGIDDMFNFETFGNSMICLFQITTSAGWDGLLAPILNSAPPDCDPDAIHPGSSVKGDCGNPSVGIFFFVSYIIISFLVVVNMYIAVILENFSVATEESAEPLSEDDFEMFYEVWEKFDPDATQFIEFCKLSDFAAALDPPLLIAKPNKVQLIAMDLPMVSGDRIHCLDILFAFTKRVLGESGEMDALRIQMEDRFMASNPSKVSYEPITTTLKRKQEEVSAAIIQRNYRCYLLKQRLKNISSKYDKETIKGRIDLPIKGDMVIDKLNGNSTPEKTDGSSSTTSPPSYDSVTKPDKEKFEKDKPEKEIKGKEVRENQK

Compound: COC(C)CN1CCC2(C)c3cc(O)ccc3C[C@@H]1C2(C)C (stereo partly specified)
- IC50 [1]: > 10000 nmol/L
- ED50 (Mus musculus [2]): 0.1 mg/kg
- Ki [3]: 6010 nM
- inhibition [4]: 29%

Compound: C[C@H](CN1CCC2(C)c3ccc(O)cc3C[C@@H]1C2(C)C)OCc1ccccc1
- IC50 [1]: 3177 nmol/L
- ED50 (Mus musculus [2]; [13]): 35.3 mg/kg
- Ki [3]: 382 nM

Compound: C[C@H](CN1CCC2(C)c3cccc(O)c3C[C@@H]1C2(C)C)OCc1ccccc1
- IC50 [1]: 922 nmol/L
- Ki [5]: 391 nM l-1
- Ki [6]: 500 nM l-1
- ED50 (Mus musculus [2]; [13]): 9.4 mg/kg
- Ki [3]: 114 nM
- Ki [7]: > 10000 nM l-1
- Ki [8]: > 10000 nM l-1

Compound: COc1ccc2c(c1)[C@]13CCCC[C@@H]1[C@H](C2)N(C)CC3 [DEXTROMETHORPHAN]
- IC50 [1]: > 10000 nmol/L
- Ki [3]: 4800 nM
- inhibition [4]: 5%

Compound: C[C@H](CN1CCC2(C)c3ccc(O)cc3C[C@H]1C2(C)C)OCc1ccccc1
- Mice (Mus musculus [9]): 30%
- IC50 [1]: 2676 nmol/L
- ED50 (Mus musculus [2]; [13]): > 100 mg/kg
- Ki [3]: 1230 nM

Compound: C[C@H](CN1CCC2(C)c3cccc(O)c3C[C@@H]1C2(C)C)OCC1CCCCC1
- Mice (Mus musculus [9]): 0%
- IC50 [1]: 1481 nmol/L
- Ki [3]: 241 nM
- ED50 (Mus musculus [10]): > 30 mg/kg

Compound: Cc1cccc(C)c1OCC(C)N (stereo unspecified) [MEXILETINE]
- IC50 [1]: 47000 nmol/L
- Ki [3]: 22700 nM

Compound: CC12CCN(CCc3ccccc3)[C@@H](Cc3cc(O)ccc31)C2(C)C
- IC50 [1]: 5029 nmol/L
- Ki [3]: 1290 nM

Compound: CN(c1nc2ccccc2s1)C1CCN(C[C@H](O)COc2ccc(F)c(F)c2)CC1 [LUBELUZOLE]
- Ki [3]: 203 nM

Compound: Cc1ccc(-c2nc(CN3CCN(C(c4ccccc4)c4ccccc4)CC3)c(C)[nH]2)cc1 [LIFARIZINE]
- IC50 [1]: 494 nmol/L
- Ki [3]: 259 nM

Compound: C[C@@H](CN1CCC2(C)c3ccc(O)cc3C[C@@H]1C2(C)C)OCc1ccccc1
- IC50 [1]: 2300 nmol/L
- ED50 (Mus musculus [2]; [13]): 10.1 mg/kg
- Ki [3]: 312 nM

Compound: CO[C@@H](C)CN1CCC2(C)c3cccc(O)c3C[C@@H]1C2(C)C
- IC50 [1]: 3190 nmol/L
- ED50 (Mus musculus [2]): 1 mg/kg
- Ki [3]: 783 nM

Compound: C[C@H](CN1CCC2(C)c3ccc(O)cc3C[C@H]1C2(C)C)Oc1ccccc1
- IC50 [1]: 6340 nmol/L
- Ki [3]: 864 nM

Compound: COC(C)CN1CCC2(C)c3c(O)cccc3C[C@@H]1C2(C)C (stereo partly specified)
- IC50 [1]: > 10000 nmol/L
- Ki [3]: 8990 nM
- inhibition [4]: 23%

Compound: C[C@@H](CN1CCC2(C)c3cccc(O)c3C[C@H]1C2(C)C)OCc1ccccc1
- Mice (Mus musculus [9]): 40%
- IC50 [1]: 1289 nmol/L
- ED50 (Mus musculus [2]; [13]): > 100 mg/kg
- Ki [3]: 1330 nM

Compound: CO[C@@H](C)CN1CCC2(C)c3ccccc3C[C@@H]1C2(C)C
- IC50 [1]: ~ 10000 nmol/l
- Ki [3]: 4700 nM
- inhibition [4]: 52%

Compound: CO[C@@H](C)CN1CCC2(C)c3cccc(O)c3C[C@H]1C2(C)C
- IC50 [1]: > 10000 nmol/L
- inhibition [11]: 52%
- Ki [3]: 10000 nM
- inhibition [4]: 25%

Compound: CO[C@H](C)CN1CCC2(C)c3cccc(O)c3C[C@@H]1C2(C)C
- IC50 [1]: 4153 nmol/L
- ED50 (Mus musculus [2]): 0.8 mg/kg
- Ki [3]: 3310 nM

Compound: C[C@@H](CN1CCC2(C)c3cccc(O)c3C[C@@H]1C2(C)C)OCC1CCCCC1
- Mice (Mus musculus [9]): 0%
- IC50 [1]: 975 nmol/L
- ED50 (Mus musculus [2]; [13]): > 30 mg/kg
- Ki [3]: 208 nM

Compound: C[C@@H](CN1CCC2(C)c3ccc(O)cc3C[C@H]1C2(C)C)Oc1ccccc1
- Animals (Mus musculus [9]): 0%
- IC50 [1]: 6464 nmol/L
- ED50 (Mus musculus [2]; [13]): > 100 mg/kg
- Ki [3]: 1530 nM

Compound: C[C@H](CN1CCC2(C)c3cccc(O)c3C[C@H]1C2(C)C)OCc1ccccc1
- Mice (Mus musculus [9]): 40%
- IC50 [1]: 3772 nmol/L
- ED50 (Mus musculus [2]; [13]): > 100 mg/kg
- Ki [3]: 1490 nM

Compound: C[C@@H](CN1CCC2(C)c3ccc(O)cc3C[C@@H]1C2(C)C)Oc1ccccc1
- Animals (Mus musculus [9]): 0%
- IC50 [1]: 5799 nmol/L
- ED50 (Mus musculus [2]; [13]): > 30 mg/kg
- Ki [3]: 149 nM

Compound: CO[C@H](C)CN1CCC2(C)c3cccc(O)c3C[C@H]1C2(C)C
- IC50 [1]: > 10000 nmol/L
- inhibition [11]: 48%
- Ki [3]: 10000 nM
- inhibition [4]: 42%

Compound: COC(C)CN1CCC2(C)c3ccc(O)cc3C[C@@H]1C2(C)C (stereo partly specified)
- IC50 [1]: > 10000 nmol/L
- inhibition [11]: 45%
- ED50 (Mus musculus [2]): 0.7 mg/kg
- Ki [3]: > 10000 nM
- inhibition [4]: 21%

Compound: CC1[C@H]2Cc3c(O)cccc3C1(C)CCN2C[C@H](C)OCc1ccccc1 (stereo partly specified)
- IC50 [1]: 134 nmol/L
- ED50 (Mus musculus [2]; [13]): 2.4 mg/kg
- Ki [3]: 54 nM

Compound: CC12CCN(CCOCc3ccccc3)[C@H](Cc3c(O)cccc31)C2(C)C
- IC50 [1]: 379 nmol/L
- Ki [12]: > 10000 nM l-1
- Ki [5]: 217 nM l-1
- Ki [6]: 60 nM l-1
- ED50 (Mus musculus [2]; [13]): 2.1 mg/kg
- Ki [3]: 20 nM
- Ki [8]: > 10000 nM l-1

Compound: C[C@@H](CN1CCC2(C)c3cccc(O)c3C[C@@H]1C2(C)C)OCc1ccccc1
- IC50 [1]: 322 nmol/L
- Ki [5]: 660 nM l-1
- Ki [6]: 449 nM l-1
- ED50 (Mus musculus [2]; [13]): 6.1 mg/kg
- Ki [3]: 43 nM
- Ki [7]: > 10000 nM l-1
- Ki [8]: > 10000 nM l-1

Compound: CC1[C@H]2Cc3c(O)cccc3C1(C)CCN2C[C@@H](C)OCc1ccccc1 (stereo partly specified)
- IC50 [1]: 452 nmol/L
- ED50 (Mus musculus [2]; [13]): 3.1 mg/kg
- Ki [3]: 153 nM

Compound: C[C@H](CN1CCC2(C)c3ccc(O)cc3C[C@@H]1C2(C)C)Oc1ccccc1
- IC50 [1]: 6024 nmol/L
- Ki [3]: 662 nM

Compound: CC(CN1CCC2(C)C[C@@H]1Cc1c(O)cccc12)OCc1ccccc1 (stereo partly specified)
- IC50 [1]: 255 nmol/L
- ED50 (Mus musculus [2]; [13]): 2.2 mg/kg
- Ki [3]: 47 nM

Compound: C[C@@H](CN1CCC2(C)c3ccc(O)cc3C[C@H]1C2(C)C)OCc1ccccc1
- Mice (Mus musculus [9]): 30%
- IC50 [1]: 4516 nmol/L
- ED50 (Mus musculus [2]; [13]): > 100 mg/kg
- Ki [3]: 1870 nM
